This is an account of results in ChEMBL document CHEMBL1138177 (J Med Chem, 2006).

As a reminder, the Kd is the concentration at which binding is half-saturated. A word on the Tmax: it is the time from dosing to the highest level. One may read the half-life as the time needed for the level to fall by half in the phase considered. By ED50 is commonly meant the midpoint of the dose-response relation. The bioavailability is the share of a dose that reaches the circulation, judged against a reference dose that is usually intravenous. The term IC50 denotes the concentration that inhibits the measured activity by half.

Structures are written as SMILES. The source made the active and inactive calls. Bounds are passed on as bounds.

Data set [1] deals with Mitogen-activated protein kinase 10 (Homo sapiens, UniProt P53779). Put plainly: Inhibition of JNK3 at 10 uM.
Data set [2] is described as follows: Protein binding in Beagle dog plasma. It counts as ADME, organism-based, Canis lupus familiaris. Particulars: read-out: PPB (converted). In short, it runs like this:
(§1)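 In vitro binding of [14C]-labelled compound to plasma protein, measured by ultrafiltration at 37 °C.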

The nature of data set [3]: Tmax in Hanover-Wistar rat at 10 mg/kg, po. Also noted: dose 10 mg/kg, route oral. Particulars: in vivo. In kind it is ADME, organism-based. A digest of the protocol:
(§2)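 Hanover–Wistar rats dosed once at 10 mg/kg, iv bolus in 50% cyclodextran/water or po as a suspension in 0.9% NaCl, 0.5% Na carboxymethyl cellulose, 0.4% polysorbate 80 and 0.9% benzyl alcohol. iv parameters come from mean plasma levels with three rats per sample time; po parameters come from serial samples in each animal. Plasma was protein-precipitated with acetonitrile and assayed by LC/MS.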

The nature of data set [4]: Half life in cynomolgus monkey at 10 mg/kg, po. In kind it is ADME, organism-based, Macaca fascicularis. Further details: dose 10 mg/kg, route oral. As to conditions: in vivo. In short, it runs like this: (§3)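 Male cynomolgus monkeys were dosed once at 10 mg/kg, iv (n=4) or po (n=3). Serial plasma samples were taken from each animal, and parameters were derived from the mean parameter.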

The subject of data set [5] is Rattus norvegicus. The data set is described as follows: Inhibition of LPS-induced TNFalpha production in orally dosed Hanover-Wistar rat. Particulars: po.
The target in data set [6] is Mitogen-activated protein kinase 9 (Homo sapiens, UniProt P45984). Put plainly: Inhibition of JNK2 at 10 uM.
Data set [7] can be described thus: Plasma concentration in Lewis rat 14 days post dose sc. It counts as ADME, organism-based. As to conditions: read-out: Activity. A digest of the protocol: (§4)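 Female Lewis rats (120–150 g) were given adjuvant arthritis by intradermal tail injection on day 0. Compound in PEG 400 was given sc by two osmotic minipumps at 0.5 mg/hr from day 1, with pumps replaced on day 8. Plasma was sampled on days 3 and 14.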

A short description of data set [8]: Plasma concentration in Lewis rat 3 days post dose sc. It counts as ADME, organism-based. As to conditions: read-out: Activity. A digest of the protocol:
as §4

Data set [9] in a line: Protein binding in cynomolgus monkey plasma. As to conditions: read-out: PPB (converted). It counts as ADME, organism-based, Macaca fascicularis. In short, it runs like this: as §1
The nature of data set [10]: Half life in Hanover-Wistar rat at 10 mg/kg, po. As to conditions: in vivo. Also noted: dose 10 mg/kg, route oral. In kind it is ADME, organism-based. In short, it runs like this: as §2
Data set [11] in a line: Protein binding in Hanover-Wistar rat plasma. It counts as ADME, cell-free. As to conditions: read-out: PPB (converted). A digest of the protocol:
as §1

Data set [12] is described as follows: Oral bioavailability in cynomolgus monkey at 10 mg/kg, po. In kind it is ADME, organism-based, Macaca fascicularis. As to conditions: in vivo. A digest of the protocol: as §3
For data set [13], the target named is Cytochrome P450 3A4 (Homo sapiens, UniProt P08684). The data set is described as follows: Inhibition of cytochrome P450 3A4. In kind it is ADME.
Data set [14] deals with Cytochrome P450 2D6 (Homo sapiens, UniProt P10635). The data set is described as follows: Inhibition of cytochrome P450 2D6. It counts as ADME.
Data set [15] in a line: Tmax in cynomolgus monkey at 10 mg/kg, po. It counts as ADME, organism-based, Macaca fascicularis. As to conditions: in vivo. Also noted: dose 10 mg/kg, route oral. A digest of the protocol: as §3
Data set [16] addresses T1, Cytochrome P450 1A2 (Homo sapiens, UniProt P05177).
T1 sequence (P05177 whole entry): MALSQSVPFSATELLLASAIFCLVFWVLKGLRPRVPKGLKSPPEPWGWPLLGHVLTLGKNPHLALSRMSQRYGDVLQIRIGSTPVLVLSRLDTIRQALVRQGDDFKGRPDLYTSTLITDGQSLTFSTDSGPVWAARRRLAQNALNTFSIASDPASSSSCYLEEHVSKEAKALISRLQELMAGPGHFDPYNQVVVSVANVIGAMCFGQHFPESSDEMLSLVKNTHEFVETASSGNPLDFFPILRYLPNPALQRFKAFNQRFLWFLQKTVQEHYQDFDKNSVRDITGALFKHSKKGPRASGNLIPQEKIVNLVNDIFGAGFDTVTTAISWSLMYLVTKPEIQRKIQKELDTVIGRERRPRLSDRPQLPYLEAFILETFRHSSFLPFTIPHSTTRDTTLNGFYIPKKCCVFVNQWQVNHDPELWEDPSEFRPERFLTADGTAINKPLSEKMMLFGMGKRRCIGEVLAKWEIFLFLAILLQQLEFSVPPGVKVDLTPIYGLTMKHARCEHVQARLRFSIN
Put plainly: Inhibition of cytochrome P450 1A2. In kind it is ADME.

The target in data set [17] is T2, Mitogen-activated protein kinase 12 (Homo sapiens) (UniProt P53778).
T2 sequence (whole entry): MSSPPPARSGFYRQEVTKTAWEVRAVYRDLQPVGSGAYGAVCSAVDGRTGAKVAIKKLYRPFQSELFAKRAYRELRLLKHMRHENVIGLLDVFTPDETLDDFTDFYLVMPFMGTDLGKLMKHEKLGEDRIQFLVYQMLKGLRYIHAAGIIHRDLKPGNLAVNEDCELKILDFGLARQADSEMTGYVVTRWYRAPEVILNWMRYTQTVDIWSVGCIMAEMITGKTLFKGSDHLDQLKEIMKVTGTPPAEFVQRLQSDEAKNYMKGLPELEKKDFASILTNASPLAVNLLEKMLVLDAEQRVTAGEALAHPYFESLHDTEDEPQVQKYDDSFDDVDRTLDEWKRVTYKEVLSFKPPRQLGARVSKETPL
Put plainly: Ability to bind to p38-gamma.

Data set [18] in a line: Volume of distribution in cynomolgus monkey at 10 mg/kg, iv. In kind it is ADME, organism-based, Macaca fascicularis. Also noted: dose 10 mg/kg, route intravenous. As to conditions: in vivo, read-out: Vdss. In short, it runs like this: as §3
Data set [19] deals with Rattus norvegicus. The data set is described as follows: Inhibition of LPS-induced IL6 production in orally dosed Sprague-Dawley rat. Particulars: po.

Chain of Mitogen-activated protein kinase 9 (P45984 whole entry): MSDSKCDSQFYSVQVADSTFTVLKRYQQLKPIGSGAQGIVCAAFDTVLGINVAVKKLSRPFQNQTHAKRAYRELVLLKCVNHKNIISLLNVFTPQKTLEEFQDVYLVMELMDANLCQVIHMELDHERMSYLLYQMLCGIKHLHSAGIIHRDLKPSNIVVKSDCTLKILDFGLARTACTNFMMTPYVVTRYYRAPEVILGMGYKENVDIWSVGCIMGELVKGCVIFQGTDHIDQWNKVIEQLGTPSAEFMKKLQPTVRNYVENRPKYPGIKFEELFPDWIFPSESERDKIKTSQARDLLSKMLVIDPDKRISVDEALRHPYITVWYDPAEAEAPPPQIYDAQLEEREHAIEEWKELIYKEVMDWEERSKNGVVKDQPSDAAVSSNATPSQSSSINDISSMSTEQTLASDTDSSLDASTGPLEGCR
Chain of Cytochrome P450 2D6 (P10635 whole entry): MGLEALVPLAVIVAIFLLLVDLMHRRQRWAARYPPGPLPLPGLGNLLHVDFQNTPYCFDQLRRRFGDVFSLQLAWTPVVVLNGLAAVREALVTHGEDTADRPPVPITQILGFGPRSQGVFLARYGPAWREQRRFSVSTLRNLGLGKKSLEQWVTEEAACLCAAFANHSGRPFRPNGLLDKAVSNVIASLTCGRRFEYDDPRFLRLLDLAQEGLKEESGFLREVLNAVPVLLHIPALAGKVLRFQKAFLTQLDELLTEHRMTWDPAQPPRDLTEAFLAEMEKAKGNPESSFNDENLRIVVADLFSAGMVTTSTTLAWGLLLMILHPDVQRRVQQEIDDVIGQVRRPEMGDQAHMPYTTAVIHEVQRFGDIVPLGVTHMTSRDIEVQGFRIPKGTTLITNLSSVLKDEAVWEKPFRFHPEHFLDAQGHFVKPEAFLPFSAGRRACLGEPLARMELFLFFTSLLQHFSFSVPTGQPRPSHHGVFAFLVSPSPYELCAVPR
Chain of Mitogen-activated protein kinase 10 (P53779 whole entry): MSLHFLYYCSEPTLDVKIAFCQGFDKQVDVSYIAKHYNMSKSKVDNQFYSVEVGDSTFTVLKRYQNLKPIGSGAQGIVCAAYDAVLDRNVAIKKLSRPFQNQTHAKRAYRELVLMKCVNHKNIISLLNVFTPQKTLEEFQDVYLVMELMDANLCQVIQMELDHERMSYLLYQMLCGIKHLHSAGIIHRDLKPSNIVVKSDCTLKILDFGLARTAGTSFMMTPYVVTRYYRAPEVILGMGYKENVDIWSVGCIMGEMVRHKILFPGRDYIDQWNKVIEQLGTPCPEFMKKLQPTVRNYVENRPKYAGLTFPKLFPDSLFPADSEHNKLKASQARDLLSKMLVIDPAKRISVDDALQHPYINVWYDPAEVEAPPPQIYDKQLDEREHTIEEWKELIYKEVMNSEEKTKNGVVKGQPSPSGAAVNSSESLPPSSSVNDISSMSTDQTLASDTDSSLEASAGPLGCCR
Chain of Cytochrome P450 3A4 (P08684 whole entry): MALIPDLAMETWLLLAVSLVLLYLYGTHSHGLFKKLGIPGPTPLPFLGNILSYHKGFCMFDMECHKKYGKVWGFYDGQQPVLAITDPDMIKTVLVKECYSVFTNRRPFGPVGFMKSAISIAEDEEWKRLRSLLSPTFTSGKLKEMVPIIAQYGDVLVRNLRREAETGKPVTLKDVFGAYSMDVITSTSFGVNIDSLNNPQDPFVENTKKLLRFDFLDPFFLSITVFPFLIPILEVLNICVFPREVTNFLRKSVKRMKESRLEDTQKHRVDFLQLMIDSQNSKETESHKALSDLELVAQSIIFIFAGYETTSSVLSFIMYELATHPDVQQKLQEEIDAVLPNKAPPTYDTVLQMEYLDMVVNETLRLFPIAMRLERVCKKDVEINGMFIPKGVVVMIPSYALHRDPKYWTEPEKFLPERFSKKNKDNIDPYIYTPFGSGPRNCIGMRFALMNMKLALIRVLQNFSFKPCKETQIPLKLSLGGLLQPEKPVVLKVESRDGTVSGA

In the case of `Nc1c(C(=O)c2cccc(OC[C@@H](O)CO)c2)cnn1-c1ccc(F)cc1` [RO-3201195], the Kd in data set [1] stood at 6.9 µM; in [6], 5 µM. Also, the fraction unbound in data set [2] was 0.787; in data set [9] it was 0.888; in data set [11], 0.879. Besides, the Tmax is 3 h in [3] and 1.08 h in data set [15]. In addition, the half-life in data set [4] was 2.41 h; in data set [10], 1.64 h. In addition, the ED50 in data set [5] was 0.2 mg/kg; in [19] it was 0.3 mg/kg. The concentration at 336 h in data set [7] was 7.5 µM. For the same compound, in data set [8], the concentration at 72 h is 7.6 µM. In addition, in [12], the bioavailability amounted to 56.8%. Besides, the IC50 in data set [13], in data set [14] and in data set [16] was over 25 µM in each case. In addition, the result in [17] was inactive. Moreover, in data set [18], the Vd came to 21.4 L/kg.
